Laboratory results published in ChEMBL document CHEMBL4673248, “Discovery and Characterization of BAY 1214784, an Orally Available Spiroindoline Derivative Acting as a Potent and Selective Antagonist of the Human Gonadotropin-Releasing Hormone Receptor as Proven in a First-In-Human Study in Postmenopausal Women” (J Med Chem, 2020).
≈ marks a conversion by molar mass, not a printed value. Calls of active or inactive are those of the source. The calls are words filed in the database; no cut-off is given here. Square brackets hold non-standard residues; d marks the D form. Peptide text beside a SMILES is read from it. dPhe(4-Cl) = N[C@H](Cc1ccc(Cl)cc1)C(=O)O; d2Nal = N[C@H](Cc1ccc2ccccc2c1)C(=O)O; dCit = NC(=O)NCCC[C@@H](N)C(=O)O; d3Pal = N[C@H](Cc1cccnc1)C(=O)O

Assays:
[1] = Lipophilicity, log D of the compound in pH 7.5 MeCN/H2O solution by reversed-phase HPLC analysis; type: physicochemical
Procedure, shortened: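 Indirect reversed-phase HPLC at pH 7.5, calibrated with n-alkan-2-ones C3–C16. Compounds applied as 0.67 mM DMSO stocks in MeCN/H2O (1:1).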

[2] = target: T1, Gonadotropin-releasing hormone receptor (Homo sapiens, UniProt P30968); assay: Antagonist activity at human GnRH receptor expressed in CHO-K1 cells assessed as inhibition of buserelin-induced response preincubated for 20 mins followed by buserelin addition and measured after 60 mins by TR-FRET assay; type: cell-based
T1 sequence (P30968 whole entry): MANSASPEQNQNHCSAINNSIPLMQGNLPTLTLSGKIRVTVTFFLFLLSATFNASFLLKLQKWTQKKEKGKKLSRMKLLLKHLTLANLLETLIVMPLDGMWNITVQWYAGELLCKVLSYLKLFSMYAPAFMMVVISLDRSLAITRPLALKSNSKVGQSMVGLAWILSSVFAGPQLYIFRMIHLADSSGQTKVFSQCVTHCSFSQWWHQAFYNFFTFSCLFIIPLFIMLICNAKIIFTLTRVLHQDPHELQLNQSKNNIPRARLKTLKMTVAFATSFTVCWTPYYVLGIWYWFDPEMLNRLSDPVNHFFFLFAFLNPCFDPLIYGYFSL

[3] = target: Voltage-gated inwardly rectifying potassium channel KCNH2 (Homo sapiens, UniProt Q12809); assay: Inhibition of human ERG expressed in HEK293 cells assessed as reduction in channel inward tail current by whole cell voltage clamp assay; type: cell-based
Chain of Voltage-gated inwardly rectifying potassium channel KCNH2 (Q12809 whole entry): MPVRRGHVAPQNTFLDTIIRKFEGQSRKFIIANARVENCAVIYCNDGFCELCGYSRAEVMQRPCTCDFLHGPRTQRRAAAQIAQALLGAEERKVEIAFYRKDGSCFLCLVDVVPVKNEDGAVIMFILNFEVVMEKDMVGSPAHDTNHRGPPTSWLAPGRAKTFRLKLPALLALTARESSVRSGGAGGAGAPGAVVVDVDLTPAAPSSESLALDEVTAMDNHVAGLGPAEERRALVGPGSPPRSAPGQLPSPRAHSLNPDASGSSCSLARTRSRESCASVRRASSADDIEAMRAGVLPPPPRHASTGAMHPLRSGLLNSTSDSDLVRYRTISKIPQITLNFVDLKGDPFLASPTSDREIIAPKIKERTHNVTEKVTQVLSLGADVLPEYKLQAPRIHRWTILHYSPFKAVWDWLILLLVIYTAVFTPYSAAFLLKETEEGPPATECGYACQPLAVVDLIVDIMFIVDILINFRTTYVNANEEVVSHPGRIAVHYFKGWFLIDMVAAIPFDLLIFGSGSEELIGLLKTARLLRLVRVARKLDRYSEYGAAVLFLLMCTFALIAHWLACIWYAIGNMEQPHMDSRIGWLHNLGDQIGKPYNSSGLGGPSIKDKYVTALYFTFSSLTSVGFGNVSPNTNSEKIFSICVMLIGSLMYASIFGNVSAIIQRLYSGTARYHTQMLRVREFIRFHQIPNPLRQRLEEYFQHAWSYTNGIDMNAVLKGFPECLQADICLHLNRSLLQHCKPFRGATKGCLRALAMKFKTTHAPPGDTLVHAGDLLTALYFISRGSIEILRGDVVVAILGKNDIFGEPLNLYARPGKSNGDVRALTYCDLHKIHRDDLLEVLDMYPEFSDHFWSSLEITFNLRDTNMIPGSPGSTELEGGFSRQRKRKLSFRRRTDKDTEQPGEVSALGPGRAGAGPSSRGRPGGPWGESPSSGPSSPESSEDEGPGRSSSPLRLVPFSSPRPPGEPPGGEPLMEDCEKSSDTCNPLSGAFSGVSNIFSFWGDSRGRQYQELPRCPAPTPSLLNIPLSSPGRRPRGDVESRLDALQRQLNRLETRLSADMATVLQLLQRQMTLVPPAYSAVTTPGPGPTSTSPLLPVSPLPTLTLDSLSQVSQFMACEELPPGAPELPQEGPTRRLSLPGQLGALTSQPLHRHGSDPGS

Rattus norvegicus [4] = assay: Suppression of ovariectomized-induced increase in plasma luteinizing hormone level in Wistar Han rat at 30 mg/kg, ip measured after 1 hr relative to control; type: functional
Procedure, shortened: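 Ovariectomized rats given a single intraperitoneal injection at 30 mg/kg. Plasma LH measured 1 h later and compared with vehicle-treated animals.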

[5] = Aqueous solubility of compound at pH 6.5 incubated for 24 hrs under shaking condition by HPLC-MS/MS analysis; type: physicochemical; conditions: aqueous solution
Procedure, shortened: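 Compound from 1 mM DMSO solution, pH 6.5 buffer added, shaken 24 h at rt. Filtered, dissolved compound quantified by HPLC-MS/MS.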

[6] = Oral bioavailability in Wistar rat at 2 mg/kg by LC-MS/MS analysis; type: ADME, organism-based; conditions: in vivo
[7] = target: T2, Gonadotropin-releasing hormone receptor (Rattus norvegicus, UniProt P30969); assay: Antagonist activity at rat GnRH receptor expressed in CHO-K1 cells assessed as inhibition of LHRH-induced response preincubated for 20 mins followed by LHRH addition and measured after 60 mins by TR-FRET assay; type: cell-based
T2 sequence (P30969 whole entry): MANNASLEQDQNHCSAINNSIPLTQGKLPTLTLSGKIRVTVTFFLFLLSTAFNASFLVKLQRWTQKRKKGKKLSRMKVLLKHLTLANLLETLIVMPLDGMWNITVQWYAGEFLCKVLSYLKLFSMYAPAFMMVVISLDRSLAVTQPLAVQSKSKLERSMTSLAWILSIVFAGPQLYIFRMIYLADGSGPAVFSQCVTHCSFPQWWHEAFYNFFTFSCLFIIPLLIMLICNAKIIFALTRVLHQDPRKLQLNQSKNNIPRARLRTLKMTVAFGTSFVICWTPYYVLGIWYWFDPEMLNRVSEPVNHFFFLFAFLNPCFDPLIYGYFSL
Procedure, shortened: (§1)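 Frozen rat-receptor cells: thawed, seeded overnight in serum-containing Ham's F12, Accutase-harvested, resuspended in serum-free medium with IP1-d2, 1 h at 37 °C. 1.0 × 10^4 cells/well, 20 min compound preincubation at rt, then 1× EC80 LHRH or buserelin in HEPES stimulation buffer pH 7.4 for 60 min at 37 °C. Tb-anti-IP1 lysis (1:38), HTRF read 60 min later.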

[8] = target: T1, Gonadotropin-releasing hormone receptor; assay: Antagonist activity at human GnRH receptor expressed in CHO-K1 cells assessed as inhibition of LHRH-induced response preincubated for 20 mins followed by LHRH addition and measured after 60 mins by TR-FRET assay; type: cell-based
[9] = Half life in Wistar rat at 0.5 mg/kg, iv by LC-MS/MS analysis; type: ADME, organism-based; conditions: in vivo
[10] = Intrinsic clearance in Han Wistar rat hepatocytes at 1 uM measured up to 90 mins by LC/MS/MS analysis; type: ADME, cell-based, Hepatocyte; conditions: for CLint scaled at 1 µM: Han Wistar, read-out: CLH (converted); for CLH: 1.5 h, 1 µM
[11] = Clearance in Wistar rat at 0.5 mg/kg, iv by LC-MS/MS analysis; type: ADME, organism-based; conditions: in vivo; for clearance: Wistar; for CL: 0.5 mg/kg
Rattus norvegicus [12] = assay: Suppression of ovariectomized-induced increase in plasma luteinizing hormone level in po dosed Wistar Han rat measured up to 24 hrs; type: functional; conditions: time hrs <=24
Procedure, shortened: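 Ovariectomized rats given single oral doses, range 1 to 30 mg/kg. Plasma LH followed over time, with cetrorelix at 0.1 mg/kg sc as reference. ED50 calculated from the dose-response.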

[13] = target: T2, Gonadotropin-releasing hormone receptor; assay: Antagonist activity at rat GnRH receptor expressed in CHO-K1 cells assessed as inhibition of buserelin-induced response preincubated for 20 mins followed by buserelin addition and measured after 60 mins by TR-FRET assay; type: cell-based; procedure, shortened: as §1
[14] = target: T3, Gonadotropin-releasing hormone receptor (Homo sapiens) (UniProt P30968); assay: Inhibition of Tag-lite green-labeled agonist binding to terbium fluorophore-labeled human N-terminal SNAP-tag GnRh receptor expressed in HEK293 cells assessed as dissociation rate constant by TR-FRET assay; type: cell-based; conditions: filed as antagonist
T3 sequence (whole entry): T1 sequence (P30968 whole entry)
Procedure, shortened: (§2)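 Kinetic competition at rt: tracer at 10 nM final with compound, Tb-hGnRH-R cells injected in the reader. TR-FRET read at time zero and every 21 s. Baseline-subtracted traces fitted with the Motulsky–Mahan competitive kinetics model. At least two independent experiments, two replicates each.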

[15] = target: T1, Gonadotropin-releasing hormone receptor; assay: Inhibition of Tag-lite green-labeled agonist binding to terbium fluorophore-labeled human N-terminal SNAP-tag GnRh receptor expressed in HEK293 cells assessed as dissociation constant by TR-FRET assay; type: cell-based
[16] = target: T1, Gonadotropin-releasing hormone receptor; assay: Inhibition of Tag-lite green-labeled agonist binding to terbium fluorophore-labeled human N-terminal SNAP-tag GnRh receptor expressed in HEK293 cells assessed as equilibrium dissociation constant by TR-FRET assay; type: cell-based
[17] = target: T3, Gonadotropin-releasing hormone receptor (Homo sapiens); assay: Inhibition of Tag-lite green-labeled agonist binding to terbium fluorophore-labeled human N-terminal SNAP-tag GnRh receptor expressed in HEK293 cells assessed as residence time by TR-FRET assay; type: cell-based; conditions: filed as antagonist; procedure, shortened: as §2
[18] = target: T3, Gonadotropin-releasing hormone receptor (Homo sapiens); assay: Inhibition of Tag-lite green-labeled agonist binding to terbium fluorophore-labeled human N-terminal SNAP-tag GnRh receptor expressed in HEK293 cells assessed as association rate constant by TR-FRET assay; type: cell-based; conditions: filed as antagonist; procedure, shortened: as §2
Rattus norvegicus [19] = assay: Suppression of ovariectomized-induced increase in plasma luteinizing hormone level in Wistar Han rat at 0.1 mg/kg, sc measured up to 24 hrs; type: functional, organism-based; conditions: time hrs <=24

CC1N(S(=O)(=O)c2ccc(F)cc2)c2ccc(C(=O)NCc3ccccc3Cl)cc2C12CCNCC2 (stereo in doubt; 3a)
chromatographic logD [1]: 2.8
IC50 ([2]; cho-k1): 172 nM
IC50 [3]: 1100 nM
Activity (Rattus norvegicus [4]): 74%
solubility at 24 h [5]: 271 µg/mL (≈ 513 µM)
bioavailability [6]: < 2%
IC50 [7]: 27 nM
IC50 ([8]; cho-k1): 99 nM

CC1N(S(=O)(=O)c2ccc(F)cc2)c2ccc(C(=O)NCc3ccccc3Cl)cc2C12CCNCC2 (stereo in doubt)
IC50 [2]: 172 nM
half-life [9]: 8.1 h
IC50 ([7]; cho-k1): 27 nM
CLint scaled at 1 µM [10]: 33.3 mL/min/kg
IC50 [8]: 99 nM
clearance [11]: 23.3 mL/min/kg

O=C(NCc1ncccc1Cl)c1ccc2c(c1)C1(CCS(=O)(=O)CC1)C(C1CC1)N2S(=O)(=O)c1ccc(F)cc1 (stereo in doubt)
bioavailability [6]: 27%
half-life [9]: 2.1 h
IC50 [7]: 40 nM
CLint scaled at 1 µM [10]: 4.17 mL/min/kg
IC50 [8]: 60 nM
clearance [11]: 30 mL/min/kg

CC(=O)N1CCC2(CC1)c1cc(C(=O)NCc3ncccc3Cl)ccc1N(S(=O)(=O)c1ccc(F)cc1)C2C (single isomer, unassigned)
IC50 [2]: 35 nM
bioavailability [6]: 18%
CLint scaled at 1 µM [10]: 11.7 mL/min/kg
IC50 [8]: 53.5 nM
clearance [11]: 28.3 mL/min/kg

COc1ccc(S(=O)(=O)N2c3ccc(C(=O)NCc4ccccc4Cl)cc3C3(CCN(C(C)=O)CC3)C2C)cc1 (stereo in doubt; form 3)
IC50 [2]: 28 nM
bioavailability [6]: 1.3%
CLH [10]: 20 mL/min/kg
IC50 [8]: 15 nM
CL [11]: 31.7 mL/min/kg

O=C(NCc1ncccc1Cl)c1ccc2c(c1)C1(CCS(=O)(=O)CC1)C(C1CC1)N2S(=O)(=O)c1ccc(F)cc1 (stereo in doubt; 4a) [listing 1 of 2 here]
chromatographic logD [1]: 3
IC50 ([7]; cho-k1): 40 nM
ED50 (Rattus norvegicus [12]): 5.5 mg/kg
IC50 [8]: 60 nM

COc1ccc(S(=O)(=O)N2c3ccc(C(=O)NCc4ccccc4Cl)cc3C3(CCN(C(C)=O)CC3)C2C)cc1 (stereo in doubt; form 2)
IC50 [2]: 99 nM
IC50 [13]: 34 nM
half-life [9]: 0.82 h
IC50 [7]: 29 nM
CLH [10]: 46.7 mL/min/kg
IC50 [8]: 41 nM
CL [11]: 78.3 mL/min/kg

COc1ccc(S(=O)(=O)N2c3ccc(C(=O)NCc4ccccc4Cl)cc3C(C)(C)C2C)cc1 (stereo in doubt; 1a)
chromatographic logD [1]: 3.8
IC50 [2]: 1500 nM
IC50 [13]: 1100 nM
IC50 [7]: 730 nM
CLint scaled at 1 µM [10]: 51.7 mL/min/kg
IC50 [8]: 570 nM

CC(=O)N[C@H](Cc1ccc2ccccc2c1)C(=O)N[C@H](Cc1ccc(Cl)cc1)C(=O)N[C@H](Cc1cccnc1)C(=O)N[C@@H](CO)C(=O)N[C@@H](Cc1ccc(O)cc1)C(=O)N[C@H](CCCNC(N)=O)C(=O)N[C@@H](CC(C)C)C(=O)N[C@@H](CCCNC(=N)N)C(=O)N1CCC[C@H]1C(=O)N[C@H](C)C(N)=O [CETRORELIX] (Ac-[d2Nal][dPhe(4-Cl)][d3Pal]SY[dCit]LRP[dA]-NH2)
K [14]: 1 10^-5/s
Kd [15]: 0.0017 nM
Kd [16]: 0.135 nM
TIME [17]: 0.583 h
K [18]: 3.57 10^6/M/s
Activity (Rattus norvegicus [19]): Active

COc1cccc(-c2c(C)n(Cc3c(F)cccc3C(F)(F)F)c(=O)n(C[C@H](NCCCC(=O)O)c3ccccc3)c2=O)c1F [ELAGOLIX SODIUM]
K [14]: 3.3 10^-4/s
Kd [15]: 3.21 nM
Kd [16]: 1.19 nM
TIME [17]: 1.27 h
K [18]: 2.06 10^5/M/s

O=C(NCc1ncccc1Cl)c1ccc2c(c1)C1(CCS(=O)(=O)CC1)C(C1CC1)N2S(=O)(=O)c1ccc(F)cc1 (stereo in doubt; 4a) [listing 2 of 2 here]
Activity (Rattus norvegicus [12]): Dose-dependent effect
